Bioassay records: PubChem BioAssay, The Scripps Research Institute Molecular Screening Center
LYPLA1 counter: counter-screen for PME1 inhibitors: inhibitors of human LYPLA1; 0.16% of 320,000 active; AID 2174; recombinant LYPLA1, FP-Rh probe fluorescence polarization; inhibition, % at 5.9 µM;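 active means inhibition above the mean of all tested compounds plus 3 SD, set per campaign, cut at about 14% in these data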;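 further: inhibitors block serine hydrolase probe labeling of LYPLA1 so polarization falls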
Target sequence (O75608 whole entry, looked up): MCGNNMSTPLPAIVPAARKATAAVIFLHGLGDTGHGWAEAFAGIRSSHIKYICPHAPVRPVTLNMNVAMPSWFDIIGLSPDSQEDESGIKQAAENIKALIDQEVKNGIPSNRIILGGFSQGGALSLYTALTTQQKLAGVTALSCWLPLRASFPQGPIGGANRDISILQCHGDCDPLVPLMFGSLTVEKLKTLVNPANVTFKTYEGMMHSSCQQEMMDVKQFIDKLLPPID
PREPL inh: inhibitors of human prolyl oligopeptidase-like enzyme PREPL; Q4J6C6; recombinant PREPL, fluorescence polarization activity-based probe; inhibition, % at 5.96 µM; 0.68% of 320,000 active; AID 2751; in the data active means inhibition above about 43%
LYPLA2 counter: LYPLA2 (human) inhibition in PME1 counter-screen. AID 2177. 0.38% of 320,000 active. O95372. inhibition, % at 5.9 µM. recombinant LYPLA2, FP-Rh probe fluorescence polarization;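 active means inhibition above the screen-wide mean plus 3 SD, limit set per campaign, cut at about 26% in these data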
proCasp7 act: activates human procaspase-7, counter-screen for procaspase-3 activators; 0.093% of 330,000 active; recombinant procaspase-7, Ac-DEVD-pNA absorbance 405 nm; D23A/D198A/D206A triple mutant, cannot self-cleave; scale: DMSO 0, 5 µM enzyme 100; P55210; activation, % at 8.5 µM; AID 463210;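 active means percent activation above the screen-wide mean plus 3 SD, cut at about 25% in these data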
Target sequence (P55210 whole entry D23A/D198A/D206A): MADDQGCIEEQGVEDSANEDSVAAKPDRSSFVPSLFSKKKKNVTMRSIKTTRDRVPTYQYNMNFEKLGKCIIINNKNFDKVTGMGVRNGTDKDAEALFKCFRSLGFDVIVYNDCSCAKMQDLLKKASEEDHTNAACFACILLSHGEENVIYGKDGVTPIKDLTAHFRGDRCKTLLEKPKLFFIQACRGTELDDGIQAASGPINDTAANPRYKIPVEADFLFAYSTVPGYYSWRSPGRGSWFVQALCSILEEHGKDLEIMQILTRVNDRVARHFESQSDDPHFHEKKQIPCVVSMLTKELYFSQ
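Detection: p-Nitroaniline absorbance at 405 nm, read at 0 and 120 min; system: Uncleavable procaspase-7 mutant enzyme; evaluation: % activation from two-timepoint absorbance difference, scaled to controls; times: 1 h enzyme–compound preincubation and 2 h substrate reaction, both 25 °C; buffer or medium: Zinc-free HEPES pH 7.4 with 300 mM NaCl, 0.01% Triton X-100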
proCasp3 act: procaspase-3 (human) activation | P42574 | recombinant procaspase-3 D3A, Ac-DEVD-pNA absorbance 405 nm | activation, % at 8.5 µM | 0.11% of 330,000 active | AID 463141;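 active means activation above the mean of all tested compounds plus 3 SD, cut at about 21% in these data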
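Technique: 405 nm absorbance of p-nitroaniline, reads at 0 and 120 min; Test system: Procaspase-3 D3A mutant; Incubation: 1 h enzyme-compound preincubation, then 2 h substrate reaction, 25 °C; Repeats: singlicate, each compound tested once; Benchmarks: low control DMSO wells, high control DMSO plus 5 µM PC-3 D3A.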
proCasp7 act trip: activates human procaspase-7, counter-screen for procaspase-3 activators; shares compounds with proCasp3 act; recombinant procaspase-7, Ac-DEVD-pNA absorbance; asp23/198/206-to-Ala mutant, cannot self-cleave; activation, % at 8.5 µM; 210 tested, under 10 active; AID 488941;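 active means mean activation above a set limit taken from an earlier procaspase-7 screen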
proCasp3 confirm: procaspase-3 (human) activation, confirmed; shares compounds with proCasp3 act; recombinant PC-3 D3A, Ac-DEVD-pNA absorbance 405 nm; 100% is higher-enzyme control; activation, % at 8.5 µM; 10% of 210 active; AID 488954;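 active means mean activation above a set limit carried over from the earlier primary screen, cut at about 22% in these data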
Each line names hits and unclear results; the compound was inactive in the other large screens (follow-up assays come after a bar, where shown). A selection: hits, their analogues and other compounds. The true share with any hit is near 1%.

COc1ccc(C2CC(c3ccc(Cl)cc3)=NN2c2ccc(S(N)(=O)=O)cc2)cc1 (stereo not given)	proCasp3 act 33 (no result: LYPLA1 counter, PREPL inh, LYPLA2 counter) | proCasp7 act trip inactive | proCasp3 confirm inactive
C=CCN(c1ccccc1)S(=O)(=O)c1cccc(C(=O)Oc2ccc3c(C)cc(=O)oc3c2)c1	proCasp3 act 21 | proCasp7 act trip inactive | proCasp3 confirm inactive
Cc1cc2nn(-c3cccc4ccccc34)nc2cc1N	proCasp3 act 22 | proCasp7 act trip inactive | proCasp3 confirm 24
CC(=O)Oc1cccc2c1C(=O)c1c(OC(C)=O)cc(C(=O)O)cc1C2=O	proCasp3 act 26 | proCasp7 act trip inactive | proCasp3 confirm 32
COc1ccccc1C1c2ccc3ccccc3c2Oc2ncn(CCN(C)C)c(=N)c21 (stereo not given)	none
CN(C)/C=N/C1=C(C#N)C(c2ccc(Br)cc2)c2ccc3ccccc3c2O1 (stereo not given)	proCasp3 act 29 | proCasp7 act trip inactive | proCasp3 confirm inactive
CCOCCCNC(=O)c1ccc(N(C)S(=O)(=O)c2ccc(OC)cc2)cc1	proCasp3 act 22 | proCasp7 act trip inactive | proCasp3 confirm inactive
Cc1ccc(C2Nc3ccc4ccccc4c3C3=C2C(=O)CC(C)(C)C3)o1 (stereo not given)	proCasp3 act 46 | proCasp7 act trip inactive | proCasp3 confirm inactive
O=S(=O)(NC1CCCCC1)c1ccc(S(=O)(=O)N2CCN3CCCC3C2)cc1 (stereo not given)	proCasp3 act 37 | proCasp7 act trip inactive | proCasp3 confirm inactive
O=C(CSc1ccccc1)Nc1ccc(N2CCOCC2)cc1	none
C[C@H](NC(=O)OC(C)(C)C)c1nnc(SCC(=O)Nc2cccc(Cl)c2)o1	none
Oc1c(Br)cc(Br)cc1/C=N/NC(=S)N[C@H]1CC2C=CC1C2 (stereo not given in full)	proCasp3 act 23 | proCasp7 act trip inactive | proCasp3 confirm 31
Cc1ccc(C)c(N(CC(=O)Nc2ccc(-c3nc4ccc(C)cc4s3)cc2)S(C)(=O)=O)c1	proCasp3 act 24 | proCasp7 act trip inactive | proCasp3 confirm 23
c1ccc(-n2cnc3cc(NCc4ccncc4)ccc32)cc1	none
CC(=O)C1=C(C)N(CC2CC2)C(=O)N[C@H]1c1cccs1	none
COc1ccc(-c2cc3ccc(O)cc3oc2=O)cc1	proCasp3 act 22 | proCasp7 act trip inactive | proCasp3 confirm inactive
O=c1oc(-c2ccccc2)nc2sc3c(c12)CCC3	none
COc1ccc(CNC(=O)C2CCCN(S(=O)(=O)c3cc(C)ccc3OC)C2)cc1 (stereo not given)	none
CCCCCCc1cc2cc(C(=O)OCC)c(=O)oc2cc1O	proCasp3 act 36 | proCasp7 act trip inactive | proCasp3 confirm inactive
Cc1ccc(S(=O)(=O)Oc2ccc(/C=C(/NC(=O)c3ccccc3)C(=O)O)cc2)cc1	proCasp3 act 57 | proCasp7 act trip inactive | proCasp3 confirm inactive
O=C(CSc1nnnn1-c1ccccc1)Nc1ccc(Cl)cc1	proCasp3 act 27 | proCasp7 act trip inactive | proCasp3 confirm inactive
O=C(c1ccc(S(=O)(=O)Cc2ccccc2F)c([N+](=O)[O-])c1)N1CCCCCC1	none
CC(Sc1nncs1)C(=O)Nc1ccc2c(c1)OCCO2 (stereo not given)	proCasp3 act 22 | proCasp7 act trip inactive | proCasp3 confirm inactive
CC1CCN(CCCn2c(SCC(=O)Nc3ccccc3Cl)nc3ccccc3c2=O)CC1	none
Cc1cccn2c(=O)c3cc(C(=O)NCCc4ccccc4)sc3nc12	proCasp3 act 31 | proCasp7 act trip inactive | proCasp3 confirm inactive
COC(=O)c1ccc(COc2ccc(-c3nnn(CC(=O)NC(C)(C)C)n3)cc2)cc1	none
CCOC(=O)C1=C(C)N=C(SC)N(C)C1c1ccccc1 (stereo not given)	none
O=[N+]([O-])c1cccc(-c2ccc(CN3CCN(c4ccccc4)CC3)o2)c1	proCasp3 act 23 | proCasp7 act trip inactive | proCasp3 confirm inactive
O=c1[nH]c2ccccc2nc1-c1cccs1	proCasp3 act 34 | proCasp7 act trip inactive | proCasp3 confirm inactive
CCOc1ccc(/C=N/NC(=O)Cc2ccccc2)cc1CN1CC2CC(C1)c1cccc(=O)n1C2 (stereo not given)	none
CC(C)CC(=O)O/N=C1\C(=O)N(c2ccccc2)c2ccccc21	none
CC(=O)c1ccc(-c2cccs2)s1	proCasp3 act 29 | proCasp7 act trip inactive | proCasp3 confirm inactive
O=C(CSc1nccn1-c1ncc(C(F)(F)F)cc1Cl)c1ccc(Cl)cc1	none
O=C(Nc1cc(S(=O)(=O)N2CCOCC2)ccc1N1CCOCC1)c1ccccc1F	proCasp3 act 23 | proCasp7 act trip inactive | proCasp3 confirm inactive
O=C(O)c1nn(CCOc2ccccc2F)c(=O)c2ccccc12	proCasp3 act 22 | proCasp7 act trip inactive | proCasp3 confirm inactive
CCN(CC)S(=O)(=O)c1ccc2c(c1)c(=O)c(C(=O)N1CCN(c3ccccn3)CC1)cn2C	none
Cc1cc(NC(=O)CSc2nc3ccsc3c(=O)n2CCCC(=O)NCCc2ccccc2)no1	none
CCOC(=O)C1(C)/C(=N/Nc2ccc(S(N)(=O)=O)cc2)C(=O)C(=O)N1c1ccccc1 (stereo not given)	none
Cc1ccc(NC(=O)CN2CCC(C(=O)c3ccc(F)cc3)CC2)cc1	proCasp3 act 38 | proCasp7 act trip inactive | proCasp3 confirm inactive
Cc1cccc(OCC(=O)Nc2ccc(CN3CCOCC3)cc2)c1C	none
COc1ccc(CNC(=O)C2CCN(c3nc(OC)nc(OC)n3)CC2)cc1	none
OCC(CO)(CO)NCC(O)CN1c2ccccc2Sc2ccccc21 (stereo not given)	none
O=C(Oc1ccc(/C=N/Nc2ccccc2)cc1)c1ccccc1	none
CC(NC(=O)c1cc2cc([N+](=O)[O-])ccc2oc1=O)C1CCCO1 (stereo not given)	proCasp3 act 22 | proCasp7 act trip inactive | proCasp3 confirm 32
CCOc1ccc(-c2c(C(=O)N/N=C/c3ccc(C)s3)nnn2-c2nonc2N)cc1	proCasp3 act 26 | proCasp7 act trip inactive | proCasp3 confirm inactive
O=c1c2ccccc2c(-c2ccccc2)nn1-c1cc(Cl)cc(Cl)c1	proCasp3 act 22 | proCasp7 act trip inactive | proCasp3 confirm inactive
COc1ccc(OC)c(/C=C/C(=O)OCC(=O)Nc2cccc(Oc3ccccc3)c2)c1	proCasp3 act 23 | proCasp7 act trip inactive | proCasp3 confirm inactive
COc1ccc(N2CC(C(=O)Nc3nnc(C4CCCCC4)s3)CC2=O)cc1 (stereo not given)	none
CC(C)(C)OC(=O)NCCc1nnc(SCc2c(Cl)cccc2Cl)o1	none
Cc1ccc(S(=O)(=O)Nc2ccc(-c3nc4ccc(C)cc4s3)cc2)cc1	proCasp3 act 23 | proCasp7 act trip inactive | proCasp3 confirm inactive
CCOC(=O)C1=C(C)NC(=O)NC1c1ccc(OCC(=O)OC)c(OC)c1 (stereo not given)	none
